By pIC50 is commonly meant −log10 of the IC50, conventionally taken in molar units.

pIC50: −log10 of the molar value.

One data set has as its system HeLa. Kind of data set: Cytotoxicity against human HeLa cells after 72 hrs by MTT assay. The format is functional, cell-based. The method in brief: (§1)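 Cell growth measured by MTT read-out after 72 h continuous drug exposure. IC50 values derived from at least three independent experiments.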
On the technique in general: Formazan colour is commonly taken as a measure of viable cells.

Another data set relates to MDA-MB-231. Kind of data set: Cytotoxicity against human MDA-MB-231 cells after 72 hrs by MTT assay. It counts as functional, cell-based. To be noted: MDA-MB-231, 72 h. The method in brief:
as §1

The next data set has as its system A549. Nature of the data set: Cytotoxicity against human A549 cells after 72 hrs by MTT assay. The format is functional, cell-based. The settings on record: A549, 72 h. The method in brief:
as §1

Data set [1] has as its system K562. Kind of data set: Cytotoxicity against human K562 cells after 72 hrs by MTT assay. The format is functional, cell-based. The settings on record: K562, 72 h. The method in brief:
as §1

For another data set, the system named is PC-3. Nature of the data set: Cytotoxicity against human PC3 cells after 72 hrs by MTT assay. It counts as functional, cell-based. To be noted: PC-3, 72 h. The method in brief: as §1
For another data set, the system named is MCF7. Kind of data set: Cytotoxicity against human MCF7 cells after 72 hrs by MTT assay. The settings on record: MCF7, 72 h. The format is functional, cell-based. The method in brief:
as §1

The next data set has as its system A2780. Kind of data set: Cytotoxicity against human A2780 cells after 72 hrs by MTT assay. The format is functional, cell-based. To be noted: A2780, 72 h. The procedure, abridged: as §1
A further data set relates to MOLT-4. Kind of data set: Cytotoxicity against human MOLT4 cells after 72 hrs by MTT assay. To be noted: MOLT-4, 72 h. The format is functional, cell-based. The method in brief: as §1
The nature of data set [2]: Effective permeability of the compound in human Caco2 cells at 50 uM after 15 to 90 mins in presence of sodium azide. To be noted: Caco-2, with sodium azide (concentration not stated), read-out: Peff. The format is ADME, cell-based. The procedure, abridged:
(§2)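 Caco-2 monolayers dosed at 50 μM. Transport measured in both directions, apical to basal (Pab) and basal to apical (Pba), in separate runs with and without the metabolic inhibitor sodium azide. Permeability coefficients were calculated with sink or non-sink equations. Values are means of three independent experiments.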
(Caco-2 cells form a polarised layer with tight junctions and transporters.)

A short description of data set [3]: Effective permeability of the compound in human Caco2 cells at 50 uM after 15 to 90 mins. The settings on record: Caco-2, read-out: Peff. The format is ADME, cell-based. The method in brief:
as §2

The subject of data set [4] is K562. Kind of data set: Ratio of topotecan IC50 to compound IC50 for human K562 cells. The format is functional.

Regarding `CC[C@@]1(O)C(=O)OCc2c1cc1n(c2=O)Cc2cc3c(CN4C(=O)c5ccccc5C4=O)c(O)ccc3nc2-1`, in the data set on HeLa, the pIC50 is 5.89.

For the molecule `CC[C@@]1(O)C(=O)OCc2c1cc1n(c2=O)Cc2cc3c(CN4C(=O)C5=C(CCCC5)C4=O)c(O)ccc3nc2-1`, the negative logarithm of the IC50 (pIC50) with MDA-MB-231 is less than 6.30; in the data set on A549 it was 6.46; with K562 [1], less than 6.30; with PC-3, 6.99; in the data set on MCF7, 6.80; in the data set with A2780, 7.39. The pIC50 was 7.82 with MOLT-4 and 6.67 in the data set with HeLa.

Take `CC[C@@]1(O)C(=O)OCc2c1cc1n(c2=O)Cc2cc3c(CN4C(=O)C=CC4=O)c(O)ccc3nc2-1`: the pIC50 in the data set with HeLa was less than 5.30.

For `CC[C@@]1(O)C(=O)OCc2c1cc1n(c2=O)Cc2cc3c(CN4CCCC4=O)c(O)ccc3nc2-1`, the values for the Papp at 50 µM in data set [2] and in data set [3] were 1.33 ×10⁻⁶ cm/s and 0.48 ×10⁻⁶ cm/s, respectively. In the data set with HeLa, this molecule gave a pIC50 of less than 5.30.

Regarding `CC[C@@]1(O)C(=O)OCc2c1cc1n(c2=O)Cc2cc3c(CNC(C)=O)c(O)ccc3nc2-1`, the Papp at 50 µM in [2] was 1.52 ×10⁻⁶ cm/s; in data set [3] it was 1.17 ×10⁻⁶ cm/s. This molecule also gave a pIC50 with HeLa of less than 5.30.

Regarding `CC[C@@]1(O)C(=O)OCc2c1cc1n(c2=O)Cc2cc3c(CN4C(=O)C5=C(CCCC5)C4=O)c(OC)ccc3nc2-1`, the Papp at 50 µM stood at 2.58 ×10⁻⁶ cm/s in data set [2] and 4.91 ×10⁻⁶ cm/s in data set [3]. Moreover, in the data set on K562 [4], the “Ratio IC50” value turned out to be 5. The negative-log IC50 (pIC50) is 6.30 with MDA-MB-231; 6.65 in the data set on A549; 6.96 in the data set with K562 [1]; 7.29 in the data set on PC-3; 7.11 in the data set on MCF7; 7.55 in the data set on A2780. For the same molecule, the figures for the pIC50 in the data set with MOLT-4 and with HeLa were 7.85 and 6.76, respectively.

Turning to `CC[C@@]1(O)C(=O)OCc2c1cc1n(c2=O)Cc2cc3ccccc3nc2-1` [CAMPTOTHECIN], the Papp at 50 µM in [2] was found to be 1 ×10⁻⁶ cm/s; in data set [3], 7.88 ×10⁻⁶ cm/s. In addition, the negative-log IC50 (pIC50) is 6.79 with MDA-MB-231; 7.00 in the data set on A549; 7.51 with K562 [1]; 7.11 with PC-3; 7.59 in the data set on MCF7; 7.89 in the data set on A2780. Besides, the pIC50 in the data set on MOLT-4 is 10.40; in the data set on HeLa it was 7.62.

Turning to `CC[C@@]1(O)C(=O)OCc2c1cc1n(c2=O)Cc2cc3cc(O)ccc3nc2-1` [HYDROXYCAMPTOTHECIN], the Papp at 50 µM is 1.01 ×10⁻⁶ cm/s in data set [2] and 7.88 ×10⁻⁶ cm/s in data set [3].

With `CC[C@@]1(O)C(=O)OCc2c1cc1n(c2=O)Cc2cc3c(CN(C)C)c(O)ccc3nc2-1` [TOPOTECAN], the Papp at 50 µM in [2] was 2.88 ×10⁻⁶ cm/s; in [3] it was 1.77 ×10⁻⁶ cm/s. Besides, the negative logarithm of the IC50 (pIC50) with MDA-MB-231 was less than 6.30; in the data set with A549 it was 6.45; with K562 [1], 6.30; in the data set on PC-3, 7.21; in the data set on MCF7, 7.20; in the data set with A2780, 7.48. Moreover, the pIC50 in the data set on MOLT-4 was 7.72.

The values are drawn from ChEMBL document CHEMBL2407086, “Semisynthesis, cytotoxic activity, and oral availability of new lipophilic 9-substituted camptothecin derivatives” (ACS Med Chem Lett, 2013).
